The results in this text go back to ChEMBL document CHEMBL1146146, “Redesign of aminoglycosides for treatment of human genetic diseases caused by premature stop mutations” (2006).

As usually defined, the MIC is the least concentration at which growth counts as inhibited. Read a high MIC as a need for much substance.

For experiment [1], the system named is Protocadherin-15 (Homo sapiens), Q96QU1 [R3X]. As to the kind of experiment: Suppression of human PCDH15 R3X mutation at 80 ug/ml. The gist of the method: (§1)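 In vitro transcription-translation of a reporter plasmid carrying the PCDH15 R3X nonsense mutation (premature UGA C stop), with [35S]methionine and a range of drug concentrations. Products were resolved by SDS-PAGE and quantified by PhosphorImager. Suppression is the 35-kDa product as a share of total (35 + 25 kDa) protein. Translation level is total protein at each concentration relative to the drug-free reaction. Values are means of ≥3 independent experiments; sulfate salts were tested.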

The test system of experiment [2] is Escherichia coli. The experiment can be described thus: Antibacterial activity against Escherichia coli ATCC 25922 at 80 ug/ml. It is filed as functional.
The test system of experiment [3] is Bacillus subtilis. As to the kind of experiment: Antibacterial activity against Bacillus subtilis ATCC 6633 at 80 ug/ml. In kind it is functional.
Experiment [4] relates to Protocadherin-15 (Homo sapiens), Q96QU1 [R3X]. The experiment can be described thus: Effect on human PCDH15 R3X mutation translation level at 80 ug/ml. The method in brief: as §1
The subject of experiment [5] is Bacillus subtilis. The experiment can be described thus: Antibacterial activity against Bacillus subtilis ATCC 6633 at 40 ug/ml. In kind it is functional.
In experiment [6] the test system is Protocadherin-15 (Homo sapiens), Q96QU1 [R3X]. The experiment can be described thus: Suppression of human PCDH15 R3X mutation at 40 ug/ml. The gist of the method:
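The PCDH15 R3X (UGA C) reporter is coupled-transcribed and translated in vitro in the presence of [35S]methionine, then run on SDS–PAGE with PhosphorImager quantification. Suppression is the fraction of the 35-kDa read-through product out of total protein (35-kDa plus 25-kDa truncated product). Values are averages of at least three independent experiments.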

For experiment [7], the system named is Escherichia coli. As to the kind of experiment: Antibacterial activity against Escherichia coli ATCC 25922 at 40 ug/ml. It is filed as functional.
The test system of experiment [8] is Protocadherin-15 (Homo sapiens), Q96QU1 [R3X]. As to the kind of experiment: Effect on human PCDH15 R3X mutation translation level at 40 ug/ml. The method in brief:
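Reporter plasmid carrying the PCDH15 R3X nonsense mutation (premature UGA C stop codon) is transcribed and translated in vitro with [35S]methionine and drug added. Products are resolved by SDS–PAGE and quantified by PhosphorImager. Translation level is total protein (35 + 25 kDa) at each drug concentration relative to total protein without drug. Values are means of at least three independent experiments.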

Experiment [9] concerns Escherichia coli. The experiment can be described thus: Antibacterial activity against Escherichia coli ATCC 25922 at 30 ug/ml. In kind it is functional, organism-based.
The subject of experiment [10] is Protocadherin-15 (Homo sapiens), Q96QU1 [R3X]. The experiment can be described thus: Suppression of human PCDH15 R3X mutation at 30 ug/ml. The gist of the method: as §1
Target sequence in this assay (Q96QU1 other isoform, or with tags, fused parts or gaps): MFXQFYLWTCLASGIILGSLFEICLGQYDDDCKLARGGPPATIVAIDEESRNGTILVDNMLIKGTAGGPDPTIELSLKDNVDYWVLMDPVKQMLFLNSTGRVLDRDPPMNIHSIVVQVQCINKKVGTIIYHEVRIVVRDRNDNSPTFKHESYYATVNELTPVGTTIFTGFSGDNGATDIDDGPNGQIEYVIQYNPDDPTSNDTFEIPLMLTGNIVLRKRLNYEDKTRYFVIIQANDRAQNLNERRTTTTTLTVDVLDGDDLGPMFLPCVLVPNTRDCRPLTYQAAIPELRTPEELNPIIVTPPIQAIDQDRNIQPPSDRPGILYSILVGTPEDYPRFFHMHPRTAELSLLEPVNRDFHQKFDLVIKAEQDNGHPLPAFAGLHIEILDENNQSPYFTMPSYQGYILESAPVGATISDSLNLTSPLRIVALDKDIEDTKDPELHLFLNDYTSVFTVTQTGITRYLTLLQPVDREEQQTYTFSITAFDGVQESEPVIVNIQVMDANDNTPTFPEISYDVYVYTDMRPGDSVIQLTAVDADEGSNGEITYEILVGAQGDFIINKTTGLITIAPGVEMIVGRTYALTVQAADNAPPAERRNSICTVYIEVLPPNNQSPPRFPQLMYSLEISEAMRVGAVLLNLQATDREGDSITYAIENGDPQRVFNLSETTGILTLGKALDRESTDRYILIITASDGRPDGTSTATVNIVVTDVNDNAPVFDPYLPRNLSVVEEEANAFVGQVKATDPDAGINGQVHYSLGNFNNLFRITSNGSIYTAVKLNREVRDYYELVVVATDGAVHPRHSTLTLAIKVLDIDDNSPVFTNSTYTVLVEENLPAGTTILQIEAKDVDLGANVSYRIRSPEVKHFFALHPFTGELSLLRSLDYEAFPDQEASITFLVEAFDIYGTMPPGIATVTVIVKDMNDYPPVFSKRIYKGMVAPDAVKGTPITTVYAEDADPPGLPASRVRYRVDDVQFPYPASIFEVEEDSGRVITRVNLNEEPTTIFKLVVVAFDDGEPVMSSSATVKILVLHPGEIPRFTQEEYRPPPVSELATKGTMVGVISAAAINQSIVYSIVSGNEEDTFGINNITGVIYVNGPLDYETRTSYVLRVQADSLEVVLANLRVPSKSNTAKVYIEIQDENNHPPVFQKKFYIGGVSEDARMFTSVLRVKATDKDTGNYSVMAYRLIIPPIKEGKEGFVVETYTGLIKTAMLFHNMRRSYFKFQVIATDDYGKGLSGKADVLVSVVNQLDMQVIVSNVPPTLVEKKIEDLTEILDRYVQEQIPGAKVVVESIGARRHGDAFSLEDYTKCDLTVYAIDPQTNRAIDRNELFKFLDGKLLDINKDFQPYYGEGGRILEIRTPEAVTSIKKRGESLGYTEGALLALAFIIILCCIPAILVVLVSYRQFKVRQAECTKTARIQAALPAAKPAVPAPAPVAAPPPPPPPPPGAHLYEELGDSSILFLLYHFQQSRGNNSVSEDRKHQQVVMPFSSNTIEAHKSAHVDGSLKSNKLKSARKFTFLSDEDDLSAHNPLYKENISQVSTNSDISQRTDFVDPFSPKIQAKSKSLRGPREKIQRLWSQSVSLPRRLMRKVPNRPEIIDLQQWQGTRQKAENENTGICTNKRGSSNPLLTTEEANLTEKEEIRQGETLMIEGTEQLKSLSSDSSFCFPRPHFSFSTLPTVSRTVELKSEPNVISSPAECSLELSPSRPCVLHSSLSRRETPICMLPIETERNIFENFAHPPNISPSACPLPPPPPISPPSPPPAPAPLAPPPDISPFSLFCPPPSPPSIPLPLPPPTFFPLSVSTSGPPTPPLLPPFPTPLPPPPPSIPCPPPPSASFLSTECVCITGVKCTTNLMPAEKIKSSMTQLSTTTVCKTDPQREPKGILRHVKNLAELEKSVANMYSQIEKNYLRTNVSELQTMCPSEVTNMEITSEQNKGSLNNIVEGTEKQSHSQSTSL
Experiment [11] has the same test system. As to the kind of experiment: Effect on human PCDH15 R3X mutation translation level at 30 ug/ml. The method in brief:
as §1
Target sequence in this assay (Q96QU1 other isoform, or with tags, fused parts or gaps): as above

Experiment [12] has as its system Bacillus subtilis. The experiment can be described thus: Antibacterial activity against Bacillus subtilis ATCC 6633 at 30 ug/ml. It is filed as functional, organism-based.
For experiment [13], the system named is Protocadherin-15 (Homo sapiens), Q96QU1 [R3X]. The experiment can be described thus: Suppression of human PCDH15 R3X mutation at 160 ug/ml. The method in brief: as §1
In experiment [14] the test system is Escherichia coli. The experiment can be described thus: Antibacterial activity against Escherichia coli ATCC 25922 at 160 ug/ml. In kind it is functional.
The test system of experiment [15] is Bacillus subtilis. As to the kind of experiment: Antibacterial activity against Bacillus subtilis ATCC 6633 at 160 ug/ml. It is filed as functional.
For experiment [16], the system named is Protocadherin-15 (Homo sapiens), Q96QU1 [R3X]. As to the kind of experiment: Effect on human PCDH15 R3X mutation translation level at 160 ug/ml. The gist of the method:
as §1

Regarding `N[C@H]1[C@@H](O[C@H]2[C@H](O)[C@@H](O)[C@H](N)C[C@@H]2N)O[C@H](CO)[C@@H](O)[C@@H]1O.O=S(=O)(O)O` [PAROMAMINE SULFATE], the Activity in experiment [1] came to 6.2%; in [4], 74%. Also, the MIC in experiment [2] turned out to be 512 µg/mL; in experiment [3], 128 µg/mL.

Turning to `NC[C@@H]1O[C@H](O[C@H]2[C@@H](O)[C@H](O[C@@H]3[C@@H](O)[C@H](N)C[C@H](N)[C@H]3O[C@H]3O[C@H](CO)[C@@H](O)[C@H](O)[C@H]3N)O[C@@H]2CO)[C@H](N)[C@@H](O)[C@@H]1O.O=S(=O)(O)O` [PAROMOMYCIN SULFATE], the MIC worked out at 8 µg/mL in [5], 12 µg/mL in experiment [7], 512 µg/mL in experiment [2] and 128 µg/mL in experiment [3]. Further, the Activity in experiment [6] amounted to 49%; in experiment [8], 40%; in [1], 6.2%; in experiment [4], 74%.

For the compound GENTAMICIN SULFATE, the MIC in experiment [9] was 4 µg/mL; in experiment [12], below 0.5 µg/mL. Also, the Activity in experiment [10] worked out at 49%; in experiment [11], 40%.

Take `N[C@H]1[C@@H](O[C@H]2[C@H](O[C@@H]3O[C@H](CO)[C@@H](O)[C@H]3O)[C@@H](O)[C@H](N)C[C@@H]2N)O[C@H](CO)[C@@H](O)[C@@H]1O.O=S(=O)(O)O`: the results for the Activity in experiment [1] and in experiment [4] were 1.3% and 100%, respectively. In addition, the figures for the MIC in experiment [2] and in experiment [3] were 256 µg/mL and 64 µg/mL, respectively.

For the compound `NC[C@H]1O[C@@H](O[C@@H]2[C@@H](N)[C@@H](O[C@H]3[C@H](O)[C@@H](O)[C@H](N)C[C@@H]3N)O[C@H](CO)[C@H]2O)[C@H](O)[C@@H]1O.O=S(=O)(O)O`, the Activity in experiment [1] turned out to be 2.9%; in [4] it was 98%. In addition, the MIC worked out at 192 µg/mL in experiment [2] and 48 µg/mL in experiment [3].

As to `NC[C@@H]1O[C@H](O[C@@H]2[C@@H](O)[C@H](O[C@H]3O[C@H](CO)[C@@H](O)[C@H](O)[C@H]3N)[C@@H](N)C[C@H]2N)[C@@H](O)[C@H]1O.O=S(=O)(O)O`, the results for the Activity in experiment [1] and in experiment [4] were 4.4% and 75%, respectively. In addition, the MIC in experiment [2] is above 512 µg/mL; in experiment [3], 192 µg/mL.

`N[C@H]1[C@@H](O[C@H]2[C@H](O)[C@@H](O)[C@H](N)C[C@@H]2N)O[C@H](CO)[C@@H](O)[C@@H]1O[C@@H]1O[C@H](CO)[C@@H](O)[C@H]1O.O=S(=O)(O)O`: the results for the Activity in experiment [13] and in experiment [16] were below 1% and 82%, respectively. Further, the MIC in experiment [14] and in experiment [15] was above 512 µg/mL in each case.

As to `N[C@H]1[C@@H](O[C@H]2[C@H](O)[C@@H](O)[C@H](N)C[C@@H]2N)O[C@H](CO)[C@@H](O)[C@H]1N.O=S(=O)(O)O`, the Activity in [1] was determined as 2%; in experiment [4], 71%. Moreover, the MIC in [2] amounted to 192 µg/mL; in experiment [3] it was 48 µg/mL.

With `N[C@H]1[C@@H](O[C@H]2[C@H](O)[C@@H](O[C@H]3O[C@@H](CO)[C@H](O)[C@@H]3O)[C@H](N)C[C@@H]2N)O[C@H](CO)[C@@H](O)[C@@H]1O.O=S(=O)(O)O`, the Activity is 1.5% in experiment [1] and 74% in experiment [4]. The MIC is 256 µg/mL in experiment [2] and 96 µg/mL in [3].

In the case of `NC[C@H]1O[C@@H](O[C@@H]2[C@@H](O)[C@H](N)C[C@H](N)[C@H]2O[C@H]2O[C@H](CO)[C@@H](O)[C@H](O)[C@H]2N)[C@H](O)[C@@H]1O.O=S(=O)(O)O`, the Activity in experiment [1] is 21%; in experiment [4], 72%. The MIC in experiment [2] was above 512 µg/mL; in experiment [3], 48 µg/mL.

In the case of `N[C@H]1[C@@H](O[C@H]2[C@H](O)[C@@H](O)[C@H](N)C[C@@H]2N)O[C@H](CO)[C@@H](O)[C@@H]1OCO[C@@H]1[C@@H](N)[C@@H](O[C@H]2[C@H](O)[C@@H](O)[C@H](N)C[C@@H]2N)O[C@H](CO)[C@H]1O.O=S(=O)(O)O`, the results for the Activity in experiment [1] and in experiment [4] were below 1% and 22%, respectively. Further, the MIC came out at 96 µg/mL in experiment [2] and 48 µg/mL in [3].
